Test [1] can be described thus: S. cerevisiae growth inhibition in permissive medium (OD615), pilot counter-assay for S. cerevisiae lifespan shortening project, permissive growth control (AID 705;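 active means growth inhibition above 25% in both replicates, a cutoff set 3 SD above the mean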). The following applies: OD615, 24 h, at 10 µM, active compounds read high. In a few lines:
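System: engineered DeaD yeast; Medium: permissive raffinose/galactose medium; Compound dosing: 10 µM single dose, 0.25% DMSO; Incubation: 4 h cell pre-growth, 24 h exposure at 30 °C; Technique: OD at 615 nm; Evaluation: growth inhibition from lowered OD615 after 24 h.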

The nature of test [2]: S. cerevisiae growth inhibition in restrictive medium, OD615, pilot screen, restrictive growth control, yeast lifespan reduction project (AID 706;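 active means growth inhibition above a set limit, 3 SD over mean compound inhibition, in both replicates, cut at about 43% in these data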;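 further: modified DeaD lifespan yeast strain shifted to restrictive glucose medium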). To be noted: OD615, 48 h, at 10 µM, active compounds read high. In a few lines:
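Material: modified S. cerevisiae; buffer or medium: CSMM-D glucose medium; doses: one concentration, 10 µM final, 0.25% DMSO; incubation: 48 h compound exposure at 30 °C; detection: optical density at 615 nm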

Test [3] is described as follows: doxorubicin toxicity protection in MRP-1 cells – H69AR cells, CellTiter-Glo, duplicate, MRP-1 activator project, pilot screen (AID 807).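 Further: compound pretreatment 18-22 h then 72 h combined with doxorubicin; 0% = doxorubicin alone and 100% = vehicle without doxorubicin.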 To be noted: H69AR viability with doxorubicin, CellTiter-Glo luminescence; at 10 µM; active compounds read high.
Test [4] in a line: viability of HCT116 without oncogenic beta-catenin – human colon tumor cells, pilot screen (AID 823;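 active means cell viability at or below a set limit in both duplicate runs, the limit being the all-compound median minus 4 SD, cut at about 23% in these data, passing the limit was not always enough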;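 further: 0% = wells killed by 20 µM Hyamine and 100% = untreated DMSO cell wells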). The following applies: HCT116 beta-catenin knockout viability, CellTiter-Glo, 60 h; at 10 µM; active compounds read low.
Test [5] can be described thus: viability of PTEN-null HCT116 cells – cell-based, HCT116 clonal line, CellTiter-Glo, pilot screen (AID 824;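 active means viability at or below 27.92% in each of two runs, the all-compound median minus 4 SD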;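 further: 0% = 20 µM Hyamine control and 100% = vehicle cell control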). To be noted: HCT116 PTEN-deleted viability, 60 h, at 10 µM, active compounds read low. (Cellular ATP, detected with luciferase, serves as a proxy for viable cell number.)
Test [6] in a line: RAM pathway blockade in budding yeast – dse1pr::URA3 reporter, 5-FOA selection, pilot screen (AID 869;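 active means inhibition over a set limit, the all-compound mean plus 3 SD, in both replicate runs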;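 further: 0% = DMSO wells with no growth and 100% = 10 µM 1-NA-PP1 with full growth; RAM network block rescues cells from 5-FOA so hits raise OD615 growth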). To be noted: S. cerevisiae dse1pr::URA3 5-FOA growth, OD615, 2 d; at 10 µM; active compounds read high; strain carries analog-sensitive mutant Cbk1 kinase.
Test [7] can be described thus: RAM signaling pathway blockade in yeast – S. cerevisiae, Pdr1DBD-CYC8 efflux-inhibited sensitized strain, primary screen (AID 1298;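 active means RAM network inhibition above 8.4% in each of two replicates, 3 SD over the compound average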;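 further: 0% = DMSO untreated cells without growth and 100% = 10 µM 1-NA-PP1 full growth; higher means more yeast growth rescued from 5-FOA killing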). The following applies: S. cerevisiae cbk1-as DSE1-URA3 strain, 5-FOA growth OD615, 2 d; at 50 µM; active compounds read high.

The values below come from PubChem BioAssay.

By viability is commonly meant a read-out of living cells in per cent, often relative to untreated cells. What is called inhibition is the change of the read-out against control, counted positive when it falls.

Unmarked numbers belong to inactive results. Inconclusive results are not listed. Activity calls are given as the source filed them.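 How the source made its calls, unless noted: active means viability increase at or above a cutoff of the median across tested compounds plus 3 SD (cut at about 8.5% in these data, passing the limit was not always enough); inconclusive means some gains above the cutoff, reason not given; inactive means the rest.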

As for `COC(=O)CCc1n[nH]c(=O)[nH]c1=O`, the growth inhibition in test [1] is 3.66%; in test [2] it was 9.25%. The viability increase in test [3] was 0.89%. The viability is 106% in test [4] and 102% in test [5]. For the same molecule, the inhibition in test [6] is 0.54%. In test [7], the RAM network inhibition is -0.87%.
On to `Cn1c(C(=O)NCCN2CCCCCC2)cc2c(=O)n(C)c3ccccc3c21`, for which the growth inhibition in test [1] is -1.66%; in test [2], 0.56%. For the same molecule, the viability increase in test [3] is -5.04%. Besides, the values for the viability in test [4] and in test [5] were 65.7% and 74.9%, respectively. Also, in test [6], the inhibition is 1.29%. For the same molecule, the RAM network inhibition in test [7] was 5.21%.
On to `CC(=NCCc1ccccc1)C1=C(O)COC1=O`, for which the growth inhibition in test [1] is 4.12%; in test [2], -6.99%. Moreover, in test [3], the viability increase is -2.71%. Besides, the results for the viability in test [4] and in test [5] were 98.2% and 99.9%, respectively. For the same molecule, the inhibition in test [6] was 0.87%. In addition, the RAM network inhibition in test [7] is 2.27%.
`CC(=O)Oc1cccc(N2C(=O)C3C(C2=O)C2C=CC3C23CC3)c1` (configuration not stated): the growth inhibition in test [1] is -8.98%; in test [2] it was -8.59%. Besides, the viability increase in test [3] was -0.99%. The viability was 96.9% in test [4] and 101% in test [5]. In test [6], the inhibition is 0.125%. Moreover, in test [7], the RAM network inhibition was 0.63%.
With `Cn1c(SCC(=O)NCC2CCCO2)nc2c([nH]c3ccccc32)c1=O` (configuration not stated), the growth inhibition in test [1] was 2.66%; in test [2], -9.87%. Moreover, in test [3], the viability increase was -5.32%. Besides, the results for the viability in test [4] and in test [5] were 90.5% and 91.7%, respectively. Also, the inhibition in test [6] is 0.065%. Besides, in test [7], the RAM network inhibition was 2.79%.
In the case of `O=C(NC1CCCCC1)C(c1ccccc1)N1CCCC1` (configuration not stated), the growth inhibition is 1.67% in test [1] and -3.42% in test [2]. Also, the viability increase in test [3] is -1.59%. Further, the viability in test [4] is 96.6%; in test [5], 97.7%. In test [6], the inhibition is 1.43%. Besides, the RAM network inhibition in test [7] was 5.5%.
On to `CCN1CCN(C(=O)CS(=O)(=O)Cc2nc(-c3ccc(C)cc3)oc2C)CC1`, for which the growth inhibition is -5.05% in test [1] and 3.62% in test [2]. The viability increase in test [3] is -0.17%. Moreover, the viability in test [4] was 85.2%; in test [5], 87.8%. In addition, the inhibition in test [6] was 0.805%. The RAM network inhibition in test [7] was 2.7%.
Consider `COc1ccc(-n2c(Cc3cccn3C)nnc2SCC(=O)Nc2ccc(C(C)=O)cc2)cc1`, for which the growth inhibition in test [1] is 3.63%; in test [2], 17.8%. Further, the viability increase in test [3] is -3.67%. For the same molecule, the figures for the viability in test [4] and in test [5] were 99.4% and 90.8%, respectively. Also, the inhibition in test [6] was 1.6%. Moreover, the RAM network inhibition in test [7] was 3.56%.
As for `Cc1c(Nc2nc3ccccc3nc2N2CCN(c3ccccc3)CC2)c(=O)n(-c2ccccc2)n1C`, the growth inhibition is -2.84% in test [1] and -9.73% in test [2]. The viability increase in test [3] is -4.8%. Moreover, the viability was 69% in test [4] and 70.6% in test [5]. Moreover, in test [6], the inhibition is 0.73%. Also, the RAM network inhibition in test [7] was 5.41%.
As to `Cc1ccc(Cn2c3ccccc3c3cn[nH]c(=O)c32)cc1`, the growth inhibition is -15.7% in test [1] and -24.6% in test [2]. Besides, the viability increase in test [3] was -3.48%. For the same molecule, the viability in test [4] was 101%; in test [5], 91.1%. In addition, the inhibition in test [6] was 2.17%. In addition, the RAM network inhibition in test [7] was 3.88%.
As to `CC1(C)CC(=O)C=C(NCCc2ccc(S(N)(=O)=O)cc2)C1`, the results for the growth inhibition in test [1] and in test [2] were -8.44% and -12%, respectively. Besides, the viability increase in test [3] was -0.64%. In addition, the values for the viability in test [4] and in test [5] were 94.3% and 96.2%, respectively. Besides, the inhibition in test [6] was 1.18%. In addition, the RAM network inhibition in test [7] is 1.82%.
As for `COC(=O)C1=COC(C)C2CN3CCc4c([nH]c5ccccc45)C3CC12` (configuration not stated), the growth inhibition in test [1] is -14.5%; in test [2], 1.04%. Besides, the viability increase in test [3] was -4.71%. The figures for the viability in test [4] and in test [5] were 77.4% and 86%, respectively. The inhibition in test [6] was 1.6%. Also, the RAM network inhibition in test [7] is 7.8%.
For `N#Cc1ccc(NC(=O)Nc2ccc(Cl)cc2)cc1`, the growth inhibition is 3.13% in test [1] and -4.69% in test [2]. Further, the viability increase in test [3] is -7.91%. The viability is 6.71% (active) in test [4] and 7.35% (active) in test [5]. Also, the inhibition in test [6] is 1.34%. Further, the RAM network inhibition in test [7] is 1.44%.
Regarding `Cc1ccccc1-c1nc(CS(=O)CC(=O)NCc2ccccc2)c(C)o1` (configuration not stated), the results for the growth inhibition in test [1] and in test [2] were 0.295% and 7.02%, respectively. Moreover, the viability increase in test [3] was 1.37%. Moreover, the viability in test [4] and in test [5] was 101% in each case. In addition, the inhibition in test [6] is 0.655%. Further, the RAM network inhibition in test [7] was 4%.
For `CCOC(=O)N1CCC(N2Cc3cccc(C(=O)Nc4ccc(OC)c(OC)c4)c3C2=O)CC1`, the growth inhibition in test [1] is -7.4%; in test [2] it was -0.92%. In addition, the viability increase in test [3] was -3.99%. Moreover, the viability in test [4] is 66.2%; in test [5] it was 66.8%. The inhibition in test [6] is 2.03%. The RAM network inhibition in test [7] was 1.98%.
Consider `COc1ccc2c(c1OC)C(=O)OC2Nc1ccccn1` (configuration not stated), for which the values for the growth inhibition in test [1] and in test [2] were 10.3% and -7.84%, respectively. The viability increase in test [3] was -2.18%. Moreover, the values for the viability in test [4] and in test [5] were 102% and 99.7%, respectively. The inhibition in test [6] is 1.34%. Besides, the RAM network inhibition in test [7] is 1.17%.
